Reference: ChEMBL document CHEMBL1136357, “2-arylaminothiazoles as high-affinity corticotropin-releasing factor 1 receptor (CRF1R) antagonists: synthesis, binding studies and behavioral efficacy” (Bioorg Med Chem Lett, 2003)
pKi: −log10 of the molar value.

Assays:
[1] = target: T1, Corticotropin-releasing factor receptor 1 (Homo sapiens, UniProt P34998); assay: Binding affinity by displacement of [125I]Tyr-o-CRF from human corticotropin releasing factor receptor 1 expressed in IMR-32 human neuroblastoma cell.
T1 sequence (P34998 whole entry): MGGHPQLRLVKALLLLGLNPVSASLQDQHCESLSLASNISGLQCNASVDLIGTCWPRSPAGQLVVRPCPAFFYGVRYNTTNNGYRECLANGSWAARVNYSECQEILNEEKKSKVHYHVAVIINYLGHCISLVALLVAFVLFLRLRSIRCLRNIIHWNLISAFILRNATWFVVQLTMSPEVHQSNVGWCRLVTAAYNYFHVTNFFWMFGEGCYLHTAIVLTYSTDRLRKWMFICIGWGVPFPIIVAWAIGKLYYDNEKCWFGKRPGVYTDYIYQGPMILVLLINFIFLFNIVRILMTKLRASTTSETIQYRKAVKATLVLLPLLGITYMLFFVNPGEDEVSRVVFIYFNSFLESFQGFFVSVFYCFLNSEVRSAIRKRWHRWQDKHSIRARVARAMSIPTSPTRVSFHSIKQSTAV

[2] = Plasma clearance in rat after peroral administration at 10 mg/kg concentration; assay type: ADME, organism-based
Summary of the method: (§1)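 Rats were given the HCl salt at 10 mg/kg orally, and at 5 mg/kg intravenously in the same study. […] Half-life, clearance, volume of distribution and oral bioavailability (F) were derived from the same study.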

[3] = Half-life in rat after peroral administration at 10 mg/kg concentration; assay type: ADME, organism-based; settings: in vivo; summary of the method: as §1
[4] = Oral bioavailability in rat after peroral administration at 10 mg/kg; assay type: ADME, organism-based; settings: in vivo; summary of the method: as §1
[5] = Oral bioavailability in rat after […]; assay type: ADME, organism-based; settings: in vivo
[6] = Ratio in brain to that of rat plasma for 2 hr after peroral administration at 10 mg/kg; assay type: ADME, organism-based; parameters: dose 10 mg/kg, route oral; settings: po, read-out: B/P; summary of the method: as §1
[7] = Ratio in brain to that of rat plasma for 2 hr after […]; assay type: ADME, organism-based; parameters: route oral; settings: po, read-out: B/P
Rattus norvegicus [8] = assay: Area under curve in rat plasma for 0-4 hr after peroral administration at 10 mg/kg; assay type: ADME, organism-based; parameters: time < 4 hr, dose 10 mg/kg, route oral; settings: in vivo, po; summary of the method: as §1
IMR-32 = assay: Compound was tested for its ability to inhibit CRF stimulatedcAMP production in IMR-32 cells.; assay type: functional, Homo sapiens
Rattus norvegicus [9] = assay: Volume distribution in rat after peroral administration at 10 mg/kg; assay type: ADME, organism-based; parameters: dose 10 mg/kg, route oral; settings: in vivo, po; summary of the method: as §1
Rattus norvegicus [10] = assay: Volume distribution in rat after intravenous administration at 5 mg/kg; settings: in vivo
[11] = Half-life in rat after intravenous administration at 5 mg/kg concentration; settings: in vivo
[12] = Plasma clearance in rat after intravenous administration at 5 mg/kg concentration
Rattus norvegicus [13] = assay: Area under curve in rat plasma for 0-4 hr after peroral administration at 10 mg/kg; settings: in vivo, po

| pKi [1] | SMILES | other results |
| --- | --- | --- |
| 5.29 | CCCN(Cc1sc(Nc2ccc(OC)cc2OC)nc1C(F)(F)F)CC1CC1 |  |
|  | CCCN(Cc1sc(Nc2c(Cl)cc(Cl)cc2Cl)nc1C(F)(F)F)CC1CC1 | CL/F [2]: 16 mL/min/kg; half-life [3]: 7.6 h; bioavailability [4]: 9%; bioavailability [5]: 9%; Kp at 2 h [6]: 2; Kp at 2 h [7]: 2; AUC (Rattus norvegicus [8]): 1730 ng·h/mL; Inhibition (IMR-32): 90%; Vd (Rattus norvegicus [9]): 1.1 L/kg; Vd (Rattus norvegicus [10]): 1.1 L/kg; half-life [11]: 7.6 h; clearance [12]: 16 mL/min/kg; AUC (Rattus norvegicus [13]): 1730 ng·h/mL |
| 6.09 | CCCN(CCC)C(=O)c1sc(Nc2c(Cl)cc(Cl)cc2Cl)nc1C |  |
| 4.29 | COCCN(CCOC)C(=O)c1sc(Nc2c(Cl)cc(Cl)cc2Cl)nc1C |  |
| 6.44 | CCCN(CC1CC1)C(=O)c1sc(Nc2c(Cl)cc(Cl)cc2Cl)nc1C |  |
| 7.80 | CCCN(Cc1sc(Nc2c(C)cc(Cl)cc2Cl)nc1C(F)(F)F)CC1CC1 |  |
| 7.22 | CCCN(Cc1sc(Nc2c(C)cc(C)cc2C)nc1C(F)(F)F)CC1CC1 |  |
| 4.80 | CCN(CCOC)C(=O)c1sc(Nc2c(Cl)cc(Cl)cc2Cl)nc1C |  |
| 4.96 | CCCN(CC1CC1)C(=O)c1sc(Nc2c(Cl)cc(Cl)cc2Cl)nc1CC |  |
| 7.00 | CCCN(Cc1sc(N(C)c2c(C)cc(C)cc2Cl)nc1C(F)(F)F)CC1CC1 |  |
| 7.64 | CCCN(Cc1sc(Nc2c(C)cc(C)cc2Cl)nc1C(F)(F)F)CC1CC1 |  |
| 7.55 | CCCN(Cc1sc(Nc2c(Cl)cc(C(F)(F)F)cc2Cl)nc1C(F)(F)F)CC1CC1 |  |
| 5.54 | CCCN(Cc1sc(Nc2ccc(C(C)C)cc2Br)nc1C(F)(F)F)CC1CC1 |  |
| 4.51 | CCCN(CC1CC1)C(=O)c1sc(Nc2c(Cl)cc(Cl)cc2Cl)nc1C(F)(F)F |  |
| 7.55 | CCCN(Cc1sc(Nc2c(Br)cc(C)cc2Br)nc1C(F)(F)F)CC1CC1 |  |
| 7.25 | CCCN(Cc1sc(N(CC)c2ccc(C(C)C)cc2Br)nc1C(F)(F)F)CC1CC1 |  |
| 5.30 | CCN(CC)C(=O)c1sc(Nc2c(Cl)cc(Cl)cc2Cl)nc1C |  |
| 7.17 | CCCN(Cc1sc(N(CC)c2c(C)cc(C)cc2Cl)nc1C(F)(F)F)CC1CC1 |  |
| 7.68 | CCCN(Cc1sc(Nc2c(C)cc(C)cc2Br)nc1C(F)(F)F)CC1CC1 |  |
| 7.14 | CCCN(Cc1sc(Nc2c(C)cc(Cl)cc2C)nc1C(F)(F)F)CC1CC1 |  |
| < 4.40 | CCCN(Cc1sc(Nc2c(CC)cccc2CC)nc1C(F)(F)F)CC1CC1 |  |
| 8.11 | CCCN(Cc1sc(Nc2c(Br)cc(Br)cc2Br)nc1C(F)(F)F)CC1CC1 |  |
| 7.70 | CCCN(CC1CC1)c1nc(C)nc(Nc2c(Cl)cc(Cl)cc2Cl)c1Cl |  |
